The record followed here is ChEMBL document CHEMBL4028848, “Discovery of N-{4-[5-(4-Fluorophenyl)-3-methyl-2-methylsulfanyl-3H-imidazol-4-yl]-pyridin-2-yl}-acetamide (CBS-3595), a Dual p38α MAPK/PDE-4 Inhibitor with Activity against TNFα-Related Diseases” (J Med Chem, 2017).

Series [1] deals with Rattus norvegicus. As to the kind of experiment: In vivo inhibition of P38 MAPKalpha in Lewis rat assessed as decrease in LPS-stimulated TNFalpha level in serum at 10 mg/kg, po pretreated for 1 hr followed by LPS addition measured after 1.5 hrs post dose relative to control. Type of series: functional. An outline of the steps:
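Lewis rats, n = 8/group: females dosed orally at 10 mg/kg at −1, −3 or −5 h relative to LPS challenge, plus one male group dosed at −1 h. Male and female vehicle controls were given at −1 h. Serum TNFα was measured after LPS and compared with vehicle.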

The species entered for a further series is Homo sapiens. Description: Inhibition of PDE4 in human U937 cells assessed as [3H]cAMP hydrolysis at 10 uM relative to control. The series is classed as cell-based.
Series [2] relates to Liver. Description: Drug level in human liver microsomes treated with CBS-3595 at 10 to 100 uM. Type of series: ADME, microsome. The procedure, abridged: (§1)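 Test compound incubated at 10, 30 and 100 μM with liver microsomes from rat, Cynomolgus monkey or human, and metabolites monitored.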
Series [3] in a line: Drug level in cynomolgus monkey liver microsomes treated with CBS-3595 at 10 to 100 uM. The series is classed as ADME, Macaca fascicularis, microsome. An outline of the steps: as §1
Series [4] concerns Liver. Description: Drug level in rat liver microsomes treated with CBS-3595 at 10 to 100 uM. Type of series: ADME, microsome. An outline of the steps:
as §1

Series [5] concerns Rattus norvegicus. As to the kind of experiment: Antiarthritic activity in Lewis rat assessed as collagen oligomeric matrix protein level in serum at 1 mg/kg, po qd administered for 10 days (Rbv = 0.17 +/- 0.02 U/l). The series is classed as functional. An outline of the steps: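 Collagen-induced arthritis in male Lewis rats (5–6 per group). Groups received vehicle, dexamethasone 1 mg/kg, test item 50 mg/kg once daily, or 25 mg/kg twice daily for 10 days. Body weight, arthritic score and paw volume were monitored, and serum COMP was measured at the end.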

The target of series [6] is Mitogen-activated protein kinase 14 (Homo sapiens, UniProt Q16539). Description: Inhibition of p38alpha MAPK (unknown origin) at 1 uM relative to control.
The nature of series [7]: Half life in Wistar rat at 30 mg/kg, po administered as single dose via gavage by LC-MS/MS analysis. Type of series: ADME, organism-based. The conditions noted are these: in vivo. The procedure, abridged:
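Single oral gavage dose of 30 mg/kg given to male and female Wistar rats. PK parameters are reported as the mean of males and females.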

Series [8] has as its system Mus musculus. As to the kind of experiment: Antiarthritic activity in DBA/1 mouse assessed as decrease in collagen-induced arthritic score at 50 mg/kg, bid administered on day 22 post second injection of type 2 collagen. Type of series: functional, organism-based. An outline of the steps:
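Collagen-induced arthritis in male DBA/1 mice. Dosing at 50 mg/kg b.i.d. began on day 22, one day after the second (boost) injection of type II collagen.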

Another series addresses CYP1A2 (Homo sapiens, UniProt P05177). Description: Inhibition of CYP1A2 (unknown origin) at 10 uM by fluorimetric assay relative to control. Type of series: ADME. The procedure, abridged:
(§2)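 CYP1A2, CYP2C9, CYP2C19, CYP3A4 and CYP2D6 were tested as a panel for cytochrome P450 interaction.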

For series [9], the system named is Rattus norvegicus. Description: Toxicity in Wistar rat assessed as effect on microscopic appearance of spleen at 100 to 2500 mg/kg, po administered for 48 hrs followed by administration of 300 mg/kg, bid for 7 days starting 8 hrs interval between first and second dose measured after 7 days. The series is classed as organism-based. The conditions noted are these: in vivo, 168 h.

Series [10] deals with Mitogen-activated protein kinase 8 (Homo sapiens) (UniProt P45983). As to the kind of experiment: Inhibition of human recombinant full length N-terminal His6 tagged JNK1 expressed in Sf21 cells at 10 uM relative to control.
The subject of series [11] is Rattus norvegicus. Description: Toxicity in Wistar rat assessed as effect on number of blood cells at 100 to 2500 mg/kg, po administered for 48 hrs followed by administration of 300 mg/kg, bid for 7 days starting 8 hrs interval between first and second dose measured after 7 days. Type of series: organism-based. As to conditions: in vivo, 168 h. An outline of the steps:
(§3)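 Wistar rats, maximum-tolerated-dose estimate in two steps. Step one: single oral doses of 100 (n = 1), 500 (n = 1) and 2500 mg/kg (n = 3), with clinical signs watched for 48 h. Step two: 300 mg/kg (n = 5) twice daily for 7 days, second dose 8 h after the first. After 7 days, body weight gain, blood cell number and composition, liver enzymes, and macroscopic liver and spleen were recorded.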

Series [12] concerns Rattus norvegicus. As to the kind of experiment: Toxicity in Wistar rat assessed as effect on composition of blood cells at 100 to 2500 mg/kg, po administered for 48 hrs followed by administration of 300 mg/kg, bid for 7 days starting 8 hrs interval between first and second dose measured after 7 days. Type of series: organism-based. The conditions noted are these: in vivo, 168 h. An outline of the steps: as §3

Series [13] concerns the target Mitogen-activated protein kinase 11 (Homo sapiens) (UniProt Q15759). Description: Inhibition of p38beta (unknown origin) at 10 uM relative to control.
A short description of series [14]: Tmax in Wistar rat at 30 mg/kg, po administered as single dose via gavage by LC-MS/MS analysis. The conditions noted are these: in vivo. The series is classed as ADME, organism-based. The procedure, abridged: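 Male and female Wistar rats each received a single 30 mg/kg oral gavage dose. Tmax is the mean of males and females.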
Series [15] has as its target Mitogen-activated protein kinase 10 (Homo sapiens) (UniProt P53779). As to the kind of experiment: Inhibition of human recombinant full length N-terminal His6 tagged JNK3 expressed in Sf21 cells at 10 uM relative to control.
A further series addresses CYP2C19 (Homo sapiens, UniProt P33261). Description: Inhibition of CYP2C19 (unknown origin) at 10 uM by fluorimetric assay relative to control. Type of series: ADME. The procedure, abridged: as §2
Series [16] relates to Mus musculus. Description: Toxicity in DBA/1 mouse model of collagen-induced arthritis at 50 mg/kg, bid administered on day 22 post second injection of type 2 collagen. Type of series: organism-based. The conditions noted are these: in vivo. An outline of the steps: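 Male DBA/1 mice with collagen-induced arthritis were dosed at 50 mg/kg b.i.d. starting on day 22, 1 day after the type II collagen boost. Animals were monitored for signs of toxicity, including body weight loss relative to controls.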

For series [17], the target named is Mitogen-activated protein kinase 9 (Homo sapiens) (UniProt P45984). Description: Inhibition of human recombinant full length N-terminal His6 tagged JNK2 expressed in Sf21 cells at 10 uM relative to control.
A short description of series [18]: AUC (0 to t) in Wistar rat at 30 mg/kg, po administered as single dose via gavage by LC-MS/MS analysis. Type of series: ADME, organism-based. As to conditions: in vivo. The procedure, abridged: (§4)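 Male and female Wistar rats received a single oral gavage of 30 mg/kg. Parameters are given as the mean of the two sexes.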
The target of the next series is CYP2C9 (Homo sapiens, UniProt P11712). As to the kind of experiment: Inhibition of CYP2C9 (unknown origin) at 10 uM by fluorimetric assay relative to control. The series is classed as ADME. The procedure, abridged:
as §2

Series [19] concerns Mus musculus. Description: Protection against LPS/galactosamine-induced endotoxemia in Balb/c mouse assessed as inhibition of plasma TNFalpha level at 10 mg/kg, po pretreated for 1 hr followed by LPS/galactosamine addition measured after 90 mins relative to control. The series is classed as functional.
The target of another series is CYP2D6 (Homo sapiens, UniProt P10635). As to the kind of experiment: Inhibition of CYP2D6 (unknown origin) at 10 uM by fluorimetric assay relative to control. Type of series: ADME. The procedure, abridged:
as §2

In another series the target is CYP3A4 (Homo sapiens, UniProt P08684). As to the kind of experiment: Inhibition of CYP3A4 (unknown origin) at 10 uM by fluorimetric assay relative to control. Type of series: ADME. The procedure, abridged:
as §2

Series [20] has as its system Rattus norvegicus. Description: Toxicity in Wistar rat assessed as effect on liver enzyme at 100 to 2500 mg/kg, po administered for 48 hrs followed by administration of 300 mg/kg, bid for 7 days starting 8 hrs interval between first and second dose measured after 7 days. Type of series: organism-based. As to conditions: in vivo, 168 h. An outline of the steps:
as §3

Series [21] deals with Rattus norvegicus. Description: Toxicity in Wistar rat assessed as change in body weight at 100 to 2500 mg/kg, po administered for 48 hrs followed by administration of 300 mg/kg, bid for 7 days starting 8 hrs interval between first and second dose measured after 7 days. The series is classed as organism-based. The conditions noted are these: in vivo, 168 h. The procedure, abridged:
as §3

Series [22] in a line: Cmax in Wistar rat at 30 mg/kg, po administered as single dose via gavage by LC-MS/MS analysis. Type of series: ADME, organism-based. Also noted: dose 30 mg/kg, route oral. The conditions noted are these: in vivo. An outline of the steps:
as §4

In series [23] the test system is Rattus norvegicus. As to the kind of experiment: Toxicity in Wistar rat assessed as effect on microscopic appearance of liver at 100 to 2500 mg/kg, po administered for 48 hrs followed by administration of 300 mg/kg, bid for 7 days starting 8 hrs interval between first and second dose measured after 7 days. The series is classed as organism-based. The conditions noted are these: in vivo, 168 h.

Several values for one entry are separate records, joined by “and”; a condition that tells them apart may be missing. Equal entries are not always repeated. Activity calls are given as the source filed them. Bounds are passed on as bounds.

CYP1A2, sequence (P05177 whole entry): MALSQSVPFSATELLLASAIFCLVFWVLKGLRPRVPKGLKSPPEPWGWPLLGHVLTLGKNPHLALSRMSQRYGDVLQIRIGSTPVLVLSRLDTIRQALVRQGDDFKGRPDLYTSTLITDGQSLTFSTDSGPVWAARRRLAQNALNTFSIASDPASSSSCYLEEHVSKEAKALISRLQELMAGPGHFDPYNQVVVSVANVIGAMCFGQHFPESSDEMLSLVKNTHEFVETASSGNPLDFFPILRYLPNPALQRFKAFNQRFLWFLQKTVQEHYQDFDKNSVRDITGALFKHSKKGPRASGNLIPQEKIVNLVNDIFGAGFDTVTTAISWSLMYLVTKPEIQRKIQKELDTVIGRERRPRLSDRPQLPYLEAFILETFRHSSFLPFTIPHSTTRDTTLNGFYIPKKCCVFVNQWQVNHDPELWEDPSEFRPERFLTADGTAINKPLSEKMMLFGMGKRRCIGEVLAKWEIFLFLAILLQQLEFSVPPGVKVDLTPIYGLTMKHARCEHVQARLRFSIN
CYP3A4, sequence (P08684 whole entry): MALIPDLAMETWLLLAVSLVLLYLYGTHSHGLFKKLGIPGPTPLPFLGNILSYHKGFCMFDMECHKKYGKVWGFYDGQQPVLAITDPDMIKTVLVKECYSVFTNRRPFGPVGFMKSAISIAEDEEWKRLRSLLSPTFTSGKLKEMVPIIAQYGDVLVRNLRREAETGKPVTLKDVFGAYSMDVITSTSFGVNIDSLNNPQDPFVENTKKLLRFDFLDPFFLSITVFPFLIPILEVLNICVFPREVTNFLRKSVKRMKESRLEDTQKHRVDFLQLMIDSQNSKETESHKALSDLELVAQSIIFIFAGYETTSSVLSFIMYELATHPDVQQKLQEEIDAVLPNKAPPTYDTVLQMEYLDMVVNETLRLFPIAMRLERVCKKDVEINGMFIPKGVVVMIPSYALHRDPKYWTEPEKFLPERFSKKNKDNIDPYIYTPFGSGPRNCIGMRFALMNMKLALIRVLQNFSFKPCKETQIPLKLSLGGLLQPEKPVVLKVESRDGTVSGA
Mitogen-activated protein kinase 14, sequence (Q16539 whole entry): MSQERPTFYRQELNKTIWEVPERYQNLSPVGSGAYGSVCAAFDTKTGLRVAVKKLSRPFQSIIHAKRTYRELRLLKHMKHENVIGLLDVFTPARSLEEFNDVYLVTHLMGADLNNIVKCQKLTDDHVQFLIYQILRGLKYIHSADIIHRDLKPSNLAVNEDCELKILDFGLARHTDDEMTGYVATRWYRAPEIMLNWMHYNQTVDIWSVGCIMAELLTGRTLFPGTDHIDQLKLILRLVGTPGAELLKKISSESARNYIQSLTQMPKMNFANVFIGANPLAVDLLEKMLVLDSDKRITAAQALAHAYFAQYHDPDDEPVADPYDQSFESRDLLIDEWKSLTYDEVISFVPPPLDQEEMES
CYP2C9, sequence (P11712 whole entry): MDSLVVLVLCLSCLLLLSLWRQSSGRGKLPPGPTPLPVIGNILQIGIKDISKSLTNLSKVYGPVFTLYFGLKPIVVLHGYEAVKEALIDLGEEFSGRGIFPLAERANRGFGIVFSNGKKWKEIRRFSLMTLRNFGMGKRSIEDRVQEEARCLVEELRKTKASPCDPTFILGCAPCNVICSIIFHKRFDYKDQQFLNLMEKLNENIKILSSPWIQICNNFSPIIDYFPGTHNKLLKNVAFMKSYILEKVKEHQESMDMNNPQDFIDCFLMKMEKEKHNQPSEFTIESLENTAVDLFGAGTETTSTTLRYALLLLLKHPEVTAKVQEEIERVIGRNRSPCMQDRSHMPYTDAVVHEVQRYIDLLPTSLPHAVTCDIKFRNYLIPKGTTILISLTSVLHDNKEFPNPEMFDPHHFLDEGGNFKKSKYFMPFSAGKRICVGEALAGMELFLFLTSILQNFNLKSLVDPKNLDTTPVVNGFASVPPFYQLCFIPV
Mitogen-activated protein kinase 9 (Homo sapiens), sequence (P45984 whole entry, looked up): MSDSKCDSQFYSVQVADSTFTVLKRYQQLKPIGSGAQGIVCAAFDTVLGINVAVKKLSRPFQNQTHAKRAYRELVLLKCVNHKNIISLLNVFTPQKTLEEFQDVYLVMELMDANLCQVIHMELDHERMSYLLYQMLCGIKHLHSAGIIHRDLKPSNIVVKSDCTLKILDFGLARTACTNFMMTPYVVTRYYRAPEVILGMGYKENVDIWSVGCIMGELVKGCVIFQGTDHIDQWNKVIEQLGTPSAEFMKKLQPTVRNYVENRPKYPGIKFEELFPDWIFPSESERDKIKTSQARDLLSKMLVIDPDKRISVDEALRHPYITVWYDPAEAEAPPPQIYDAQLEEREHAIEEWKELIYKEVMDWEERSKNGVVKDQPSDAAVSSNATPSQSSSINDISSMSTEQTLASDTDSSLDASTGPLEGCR
CYP2D6, sequence (P10635 whole entry): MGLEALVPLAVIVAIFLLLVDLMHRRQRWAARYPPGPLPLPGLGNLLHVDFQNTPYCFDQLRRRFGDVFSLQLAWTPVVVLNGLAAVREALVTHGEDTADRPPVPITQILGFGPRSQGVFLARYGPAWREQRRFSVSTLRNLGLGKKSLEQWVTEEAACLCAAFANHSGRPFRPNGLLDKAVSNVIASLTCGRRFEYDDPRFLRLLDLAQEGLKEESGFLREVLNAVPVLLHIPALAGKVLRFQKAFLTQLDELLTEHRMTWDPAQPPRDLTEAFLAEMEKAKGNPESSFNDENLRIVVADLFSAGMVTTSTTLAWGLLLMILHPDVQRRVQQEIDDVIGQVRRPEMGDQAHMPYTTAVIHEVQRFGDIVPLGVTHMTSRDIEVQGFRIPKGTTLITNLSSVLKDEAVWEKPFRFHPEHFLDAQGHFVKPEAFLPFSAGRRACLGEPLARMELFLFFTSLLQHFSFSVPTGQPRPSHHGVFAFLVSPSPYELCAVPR
Mitogen-activated protein kinase 11 (Homo sapiens), sequence (Q15759 whole entry): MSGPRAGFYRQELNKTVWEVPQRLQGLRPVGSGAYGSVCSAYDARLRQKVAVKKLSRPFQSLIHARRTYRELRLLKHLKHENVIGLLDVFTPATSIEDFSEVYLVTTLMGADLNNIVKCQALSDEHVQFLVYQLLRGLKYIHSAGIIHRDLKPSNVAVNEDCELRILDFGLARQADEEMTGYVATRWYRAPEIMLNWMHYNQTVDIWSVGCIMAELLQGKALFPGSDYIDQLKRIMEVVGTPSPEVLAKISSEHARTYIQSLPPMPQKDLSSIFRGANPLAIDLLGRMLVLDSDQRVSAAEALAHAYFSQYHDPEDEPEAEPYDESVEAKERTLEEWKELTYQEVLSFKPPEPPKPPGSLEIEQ
Mitogen-activated protein kinase 10 (Homo sapiens), sequence (P53779 whole entry): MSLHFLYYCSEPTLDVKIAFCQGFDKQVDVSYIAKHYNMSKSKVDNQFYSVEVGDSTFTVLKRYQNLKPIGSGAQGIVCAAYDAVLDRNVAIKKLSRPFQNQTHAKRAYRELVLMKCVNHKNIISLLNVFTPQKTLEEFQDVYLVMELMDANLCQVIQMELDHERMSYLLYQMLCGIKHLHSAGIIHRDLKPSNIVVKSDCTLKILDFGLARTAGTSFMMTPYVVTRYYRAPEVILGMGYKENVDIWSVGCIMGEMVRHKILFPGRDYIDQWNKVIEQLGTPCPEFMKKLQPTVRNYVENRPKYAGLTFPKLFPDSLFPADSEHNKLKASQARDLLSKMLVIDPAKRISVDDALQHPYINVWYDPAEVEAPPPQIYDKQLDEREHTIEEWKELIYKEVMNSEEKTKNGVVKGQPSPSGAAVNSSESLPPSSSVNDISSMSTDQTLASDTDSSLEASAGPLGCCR
CYP2C19, sequence (P33261 whole entry): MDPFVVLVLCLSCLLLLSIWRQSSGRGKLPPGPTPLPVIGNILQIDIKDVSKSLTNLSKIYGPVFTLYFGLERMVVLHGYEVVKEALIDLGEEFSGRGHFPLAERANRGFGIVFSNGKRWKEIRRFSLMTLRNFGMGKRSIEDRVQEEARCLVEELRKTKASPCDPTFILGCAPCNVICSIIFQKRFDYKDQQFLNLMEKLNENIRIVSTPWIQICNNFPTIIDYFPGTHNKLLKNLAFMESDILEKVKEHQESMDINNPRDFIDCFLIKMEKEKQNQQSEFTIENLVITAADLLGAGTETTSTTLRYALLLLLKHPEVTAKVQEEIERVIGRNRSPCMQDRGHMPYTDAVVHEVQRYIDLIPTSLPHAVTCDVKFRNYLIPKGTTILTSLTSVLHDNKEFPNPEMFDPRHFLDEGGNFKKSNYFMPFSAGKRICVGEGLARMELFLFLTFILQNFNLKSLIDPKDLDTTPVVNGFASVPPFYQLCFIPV
Mitogen-activated protein kinase 8 (Homo sapiens), sequence (P45983 whole entry): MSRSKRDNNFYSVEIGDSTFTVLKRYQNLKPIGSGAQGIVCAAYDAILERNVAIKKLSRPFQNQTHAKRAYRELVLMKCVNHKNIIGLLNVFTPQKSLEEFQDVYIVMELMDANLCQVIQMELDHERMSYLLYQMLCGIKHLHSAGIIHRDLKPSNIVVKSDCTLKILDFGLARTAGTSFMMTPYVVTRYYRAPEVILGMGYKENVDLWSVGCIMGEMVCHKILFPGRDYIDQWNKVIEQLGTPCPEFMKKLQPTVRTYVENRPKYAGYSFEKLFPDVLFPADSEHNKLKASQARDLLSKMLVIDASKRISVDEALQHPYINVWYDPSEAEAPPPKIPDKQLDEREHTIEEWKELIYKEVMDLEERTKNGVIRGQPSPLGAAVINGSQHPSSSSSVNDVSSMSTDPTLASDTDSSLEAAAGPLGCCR

As for `CS(=O)(=O)c1nc(-c2ccc(F)cc2)c(-c2ccnc(NC3CCOCC3)c2)[nH]1`, the inhibition in vivo at 10 mg/kg with Rattus norvegicus [1] was determined as 21%. Further, in the series listed under Homo sapiens, the inhibition worked out at 36%.
As to `CCc1nc(-c2cccc(C)c2)c(-c2ccnc(NC(=O)c3ccccc3)c2)s1` [TAK-715], the inhibition in vivo at 10 mg/kg with Rattus norvegicus [1] came out at 6%.
Turning to `Cn1c(S(C)(=O)=O)nc(-c2ccc(F)cc2)c1-c1ccnc(N)c1`, the Drug metabolism entry (in the series with Liver [2]; in series [3]; in the series with Liver [4]) was “Metabolite_Detected” in each case.
`C[C@@H]1C[C@H]2[C@@H]3CCC4=CC(=O)C=C[C@]4(C)[C@@]3(F)[C@@H](O)C[C@]2(C)[C@@]1(O)C(=O)CO` [DEXAMETHASONE]: the Activity in the series with Rattus norvegicus [5] was 0.03 U/L.
As for `CC(=O)Nc1cc(-c2c(-c3ccc(F)cc3)nc([S@+](C)[O-])n2C)ccn1`, the inhibition in [6] came out at 11%.
Consider `CSc1nc(-c2ccc(F)cc2)c(-c2ccnc(Nc3ccccc3)c2)[nH]1`, for which the half-life in series [7] is 2.8 h. In addition, in the series on Mus musculus [8], the result was Active. Also, the inhibition at 10 µM against CYP1A2 was found to be 72%; against CYP2C19 it was 90%; on CYP2C9, 60%; at CYP2D6, 74.5%; at CYP3A4, 16.5%. Moreover, the Activity result in the series on Rattus norvegicus [9], in the series on Rattus norvegicus [11], in the series on Rattus norvegicus [12], with Mus musculus [16], with Rattus norvegicus [20] and in the series on Rattus norvegicus [21] was “Non-Toxic” throughout. Also, in the series with Rattus norvegicus [23], the Activity result was “Non-Toxic”. The inhibition in [10], in [13], in series [15] and in series [17] was more than 70% in each case. Moreover, the time of peak concentration (Tmax) in [14] was found to be 2 h. In addition, the exposure AUC(0-t) in series [18] was 3710 ng·h/mL and 9.86 µM·h. Besides, the inhibition in vivo at 10 mg/kg in the series on Mus musculus [19] stood at 60%. Also, the highest concentration (Cmax) in series [22] was 608 ng/mL and 1.61 µM.

What is called inhibition in vivo is the change of the read-out against control, counted positive when it falls. For orientation: inhibition means the change of the read-out against control, counted positive when it falls. As a reminder, the half-life is the time needed for the level to fall by half in the phase considered. As a reminder, the Tmax is the time at which the peak concentration occurs. Broadly, the AUC(0-t) is exposure summed from dosing to a finite time, without extrapolation to infinity. In general, Cmax refers to the peak of the concentration-time curve.
